The record followed here is ChEMBL document CHEMBL1275580, “Antifungal susceptibilities among different serotypes of Cryptococcus gattii and Cryptococcus neoformans” (2009).

≈ marks a conversion by molar mass, not a printed value.

The test system of test [1] is Cryptococcus gattii species complex. The test is described as follows: Antifungal activity against Cryptococcus gattii serotype C after 72 hrs by broth microdilution method. The test is classed as functional, Cryptococcus bacillisporus. The method, boiled down:
(§1)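 Isolates subcultured at least twice on Sabouraud dextrose agar; serotype by multiplex PCR, species confirmed on canavanine-glycine-bromothymol blue medium. CLSI M27-A2 broth microdilution in RPMI 1640 with MOPS, pH 7.0. Inoculum 0.5–2.5 × 10^3 cells/ml, 35°C. Final drug range 0.015–8 or 0.25–64 μg/ml. MIC at 72 h read as 50% turbidity reduction versus growth control, or 100% inhibition for the polyene.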
For orientation: In broth dilution the organism is exposed to a series of concentrations in liquid medium.

In test [2] the test system is Cryptococcus neoformans. Kind of test: Antifungal activity against Cryptococcus neoformans after 72 hrs by broth microdilution method. The test is classed as functional. The method, boiled down: (§2)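 Isolates subcultured at least twice on Sabouraud dextrose agar; serotype assigned by multiplex PCR, species confirmed on canavanine-glycine-bromothymol blue medium. CLSI M27-A2 broth microdilution in RPMI 1640 buffered to pH 7.0 with MOPS, inoculum 0.5 × 10^3 to 2.5 × 10^3 cells/ml, 35°C. Final drug ranges were 0.015–8 or 0.25–64 μg/ml depending on agent. MIC read at 72 h as 50% turbidity reduction versus growth control, or as 100% inhibition for the polyene. C. krusei ATCC 6258 and C. parapsilosis ATCC 22019 served as QC strains.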

For test [3], the system named is Cryptococcus gattii species complex. The test is described as follows: Antifungal activity against Cryptococcus gattii serotype B after 72 hrs by broth microdilution method. The test is classed as functional, Cryptococcus bacillisporus. The method, boiled down: as §1
Test [4] has as its system Cryptococcus neoformans. The test is described as follows: Antifungal activity against Cryptococcus neoformans serotype AD after 72 hrs by broth microdilution method. In kind it is functional. The method, boiled down:
as §2

Test [5] concerns Cryptococcus neoformans. Kind of test: Antifungal activity against Cryptococcus neoformans serotype A after 72 hrs by broth microdilution method. The test is classed as functional. The method, boiled down:
as §2

The subject of test [6] is Cryptococcus neoformans. Kind of test: Antifungal activity against Cryptococcus neoformans serotype D after 72 hrs by broth microdilution method. In kind it is functional. The method, boiled down: as §2
Test [7] deals with Cryptococcus gattii species complex. The test is described as follows: Antifungal activity against Cryptococcus gattii after 72 hrs by broth microdilution method. In kind it is functional, Cryptococcus bacillisporus. The method, boiled down: as §1

For `Nc1nc(=O)[nH]cc1F` [FLUCYTOSINE], the MIC50 in test [1] came to 2 µg/mL (≈ 15.5 µM); in the test with Cryptococcus neoformans [2], 4 µg/mL (≈ 31 µM); in test [3], 2 µg/mL (≈ 15.5 µM); in the test on Cryptococcus neoformans [4] it was 4 µg/mL (≈ 31 µM); in the test on Cryptococcus neoformans [5], 4 µg/mL (≈ 31 µM); against Cryptococcus neoformans [6] it was 4 µg/mL (≈ 31 µM). The same molecule had an MIC50 in test [7] of 2 µg/mL (≈ 15.5 µM). In addition, the MIC90 in test [1] was 8 µg/mL (≈ 62 µM); against Cryptococcus neoformans [2] it was 8 µg/mL (≈ 62 µM); in test [3] it was 4 µg/mL (≈ 31 µM); in the test on Cryptococcus neoformans [4] it was 8 µg/mL (≈ 62 µM); against Cryptococcus neoformans [5], 4 µg/mL (≈ 31 µM); in the test with Cryptococcus neoformans [6], 8 µg/mL (≈ 62 µM). The molecule further gave an MIC90 in test [7] of 8 µg/mL (≈ 62 µM).
Take `C[C@@H](c1ncncc1F)[C@](O)(Cn1cncn1)c1ccc(F)cc1F` [VORICONAZOLE]: the MIC50 in test [1] came out at 0.125 µg/mL (≈ 0.358 µM); with Cryptococcus neoformans [2] it was 0.06 µg/mL (≈ 0.172 µM); in test [3], 0.125 µg/mL (≈ 0.358 µM); in the test with Cryptococcus neoformans [4], 0.06 µg/mL (≈ 0.172 µM); with Cryptococcus neoformans [5], 0.06 µg/mL (≈ 0.172 µM); in the test on Cryptococcus neoformans [6] it was 0.03 µg/mL (≈ 0.0859 µM). Moreover, the MIC50 in test [7] is 0.125 µg/mL (≈ 0.358 µM). The MIC90 in test [1] is 0.25 µg/mL (≈ 0.716 µM); with Cryptococcus neoformans [2], 0.25 µg/mL (≈ 0.716 µM); in test [3] it was 0.25 µg/mL (≈ 0.716 µM); against Cryptococcus neoformans [4] it was 0.125 µg/mL (≈ 0.358 µM); against Cryptococcus neoformans [5], 0.25 µg/mL (≈ 0.716 µM); in the test on Cryptococcus neoformans [6], 0.25 µg/mL (≈ 0.716 µM). This molecule displayed an MIC90 in test [7] of 0.25 µg/mL (≈ 0.716 µM).
As for `CC[C@@H]([C@H](C)O)n1ncn(-c2ccc(N3CCN(c4ccc(OC[C@@H]5CO[C@@](Cn6cncn6)(c6ccc(F)cc6F)C5)cc4)CC3)cc2)c1=O` [POSACONAZOLE], the MIC50 in test [1] is 0.03 µg/mL (≈ 0.0428 µM); in the test on Cryptococcus neoformans [2], 0.03 µg/mL (≈ 0.0428 µM); in test [3], 0.03 µg/mL (≈ 0.0428 µM); with Cryptococcus neoformans [4] it was 0.03 µg/mL (≈ 0.0428 µM); against Cryptococcus neoformans [5], 0.06 µg/mL (≈ 0.0856 µM); in the test with Cryptococcus neoformans [6], < 0.015 µg/mL. In test [7], this molecule gave an MIC50 of 0.03 µg/mL (≈ 0.0428 µM). Further, the MIC90 is 0.06 µg/mL (≈ 0.0856 µM) in test [1]; 0.06 µg/mL (≈ 0.0856 µM) against Cryptococcus neoformans [2]; 0.125 µg/mL (≈ 0.178 µM) in test [3]; 0.06 µg/mL (≈ 0.0856 µM) in the test on Cryptococcus neoformans [4]; 0.25 µg/mL (≈ 0.357 µM) in the test on Cryptococcus neoformans [5]; 0.06 µg/mL (≈ 0.0856 µM) in the test on Cryptococcus neoformans [6]. In test [7], this molecule returned an MIC90 of 0.125 µg/mL (≈ 0.178 µM). In addition, the MIC in the test on Cryptococcus neoformans [6] is < 0.015 µg/mL.
On to `C[C@@H](c1nc(-c2ccc(C#N)cc2)cs1)[C@](O)(Cn1cncn1)c1cc(F)ccc1F` [ISAVUCONAZOLE], for which the MIC (in test [1]; in the test on Cryptococcus neoformans [2]; against Cryptococcus neoformans [4]; against Cryptococcus neoformans [6]) was < 0.015 µg/mL in each case. The MIC50 in test [1] was < 0.015 µg/mL; against Cryptococcus neoformans [2] it was < 0.015 µg/mL; in test [3], 0.03 µg/mL (≈ 0.0686 µM); in the test with Cryptococcus neoformans [4] it was < 0.015 µg/mL; with Cryptococcus neoformans [5] it was 0.03 µg/mL (≈ 0.0686 µM); in the test on Cryptococcus neoformans [6], < 0.015 µg/mL. The molecule also returned an MIC50 in test [7] of 0.03 µg/mL (≈ 0.0686 µM). Further, the MIC90 in test [1] came to 0.03 µg/mL (≈ 0.0686 µM); in the test with Cryptococcus neoformans [2], 0.06 µg/mL (≈ 0.137 µM); in test [3] it was 0.06 µg/mL (≈ 0.137 µM); in the test on Cryptococcus neoformans [4], 0.03 µg/mL (≈ 0.0686 µM); in the test on Cryptococcus neoformans [5], 0.125 µg/mL (≈ 0.286 µM); against Cryptococcus neoformans [6] it was 0.03 µg/mL (≈ 0.0686 µM). In test [7], this molecule had an MIC90 of 0.06 µg/mL (≈ 0.137 µM).
On to `OC(Cn1cncn1)(Cn1cncn1)c1ccc(F)cc1F` [FLUCONAZOLE], for which the MIC50 (in test [1]; in the test on Cryptococcus neoformans [2]; in test [3]; against Cryptococcus neoformans [4]; against Cryptococcus neoformans [5]; in test [7]) was 2 µg/mL (≈ 6.53 µM) each time. Besides, the MIC90 in test [1] was found to be 4 µg/mL (≈ 13.1 µM); against Cryptococcus neoformans [2], 4 µg/mL (≈ 13.1 µM); in test [3], 8 µg/mL (≈ 26.1 µM); in the test on Cryptococcus neoformans [4], 4 µg/mL (≈ 13.1 µM); in the test with Cryptococcus neoformans [5], 4 µg/mL (≈ 13.1 µM); in test [7], 8 µg/mL (≈ 26.1 µM).
As for `C[C@@H]1[C@H](O)[C@@H](C)/C=C/C=C/C=C/C=C/C=C/C=C/C=C/[C@H](O[C@@H]2O[C@H](C)[C@@H](O)[C@H](N)[C@@H]2O)C[C@@H]2O[C@](O)(C[C@@H](O)C[C@@H](O)[C@H](O)CC[C@@H](O)C[C@@H](O)CC(=O)O[C@H]1C)C[C@H](O)[C@H]2C(=O)O` [AMPHOTERICIN B], the MIC50 (in test [1]; against Cryptococcus neoformans [2]; in test [3]; in the test with Cryptococcus neoformans [4]; in the test with Cryptococcus neoformans [5]; in test [7]) was 0.25 µg/mL (≈ 0.271 µM) in each case. For the same molecule, the MIC90 in test [1] amounted to 0.5 µg/mL (≈ 0.541 µM); in the test on Cryptococcus neoformans [2], 0.5 µg/mL (≈ 0.541 µM); in test [3], 0.25 µg/mL (≈ 0.271 µM); with Cryptococcus neoformans [4], 0.25 µg/mL (≈ 0.271 µM); with Cryptococcus neoformans [5], 0.5 µg/mL (≈ 0.541 µM); in test [7] it was 0.25 µg/mL (≈ 0.271 µM).

For orientation: MIC50 means the lowest concentration that inhibits either 50% of growth or 50% of the strains tested, depending on the study. A low value points to greater potency. One may read the MIC90 as an inhibitory concentration at the 90% level, which refers to growth in some studies and to a panel of isolates in others. As usually defined, the MIC is the least concentration at which growth counts as inhibited. Read a low MIC as a more susceptible organism.
